Screening data (PubChem)
TRPC4 agonist: activators of mouse TRPC4 channel, primary screen, Fluo4 calcium, HEK293 TRPC4beta/mu-opioid cells; Short transient receptor potential channel 4 (Mus musculus), Q9QUQ5; Fluo4 calcium fluorescence; stronger effect = higher value; B-score at 10 µM; 310,000 compounds, 0.49% hits;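 active = B-score above 5 SD of library B-scores, and initial fluorescence ratio not above library mean plus 5 SD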;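 note: positive B-score marks a calcium rise read as TRPC4 activation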
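Incubation: 45 min room-temperature Fluo4 loading, 110 s read / System: HEK293 cells stably co-expressing mouse TRPC4beta and mu-opioid receptor / Signal: Fluo4 fluorescence, kinetic / Control set: buffer (low) and maximal DAMGO (high) / Measure: integrated baseline-normalised fluorescence ratio, converted to per-well B score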
TRPC4 block: inhibitors of mouse TRPC4 channel, primary screen, Fluo4 calcium, HEK293 TRPC4beta/mu-opioid cells; DAMGO-evoked Fluo4 calcium flux; stronger effect = lower value; B-score at 10 µM; AID 2247, 2010; 300,000 compounds, 0.39% hits;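 active = B-score over 3 SD under the library average, no early fluorescence shift, positive overall ratio signal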
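Assay system: TRPC4beta/mu-opioid receptor HEK293 cell line; compound dosing: single concentration per test compound; detection: Fluo4 Ca2+ flux fluorescence; evaluation: per-well B score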
TRPC6 inh: mouse TRPC6 channel inhibitors, primary screen, cell-based, HEK293, membrane potential dye | ACh-evoked depolarization; stronger effect = lower value | B-score at 10 µM | 310,000 compounds, 1.1% hits | Short transient receptor potential channel 6 (Mus musculus), Q61143;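 active = B-score under library mean minus 3 SD, initial fluorescence not abnormally high, positive integrated signal ratio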;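 note: B-score derived from integrated fluorescence ratio over the kinetic read; more negative B-score means stronger inhibition of depolarization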
Target sequence (Q61143 whole entry, looked up): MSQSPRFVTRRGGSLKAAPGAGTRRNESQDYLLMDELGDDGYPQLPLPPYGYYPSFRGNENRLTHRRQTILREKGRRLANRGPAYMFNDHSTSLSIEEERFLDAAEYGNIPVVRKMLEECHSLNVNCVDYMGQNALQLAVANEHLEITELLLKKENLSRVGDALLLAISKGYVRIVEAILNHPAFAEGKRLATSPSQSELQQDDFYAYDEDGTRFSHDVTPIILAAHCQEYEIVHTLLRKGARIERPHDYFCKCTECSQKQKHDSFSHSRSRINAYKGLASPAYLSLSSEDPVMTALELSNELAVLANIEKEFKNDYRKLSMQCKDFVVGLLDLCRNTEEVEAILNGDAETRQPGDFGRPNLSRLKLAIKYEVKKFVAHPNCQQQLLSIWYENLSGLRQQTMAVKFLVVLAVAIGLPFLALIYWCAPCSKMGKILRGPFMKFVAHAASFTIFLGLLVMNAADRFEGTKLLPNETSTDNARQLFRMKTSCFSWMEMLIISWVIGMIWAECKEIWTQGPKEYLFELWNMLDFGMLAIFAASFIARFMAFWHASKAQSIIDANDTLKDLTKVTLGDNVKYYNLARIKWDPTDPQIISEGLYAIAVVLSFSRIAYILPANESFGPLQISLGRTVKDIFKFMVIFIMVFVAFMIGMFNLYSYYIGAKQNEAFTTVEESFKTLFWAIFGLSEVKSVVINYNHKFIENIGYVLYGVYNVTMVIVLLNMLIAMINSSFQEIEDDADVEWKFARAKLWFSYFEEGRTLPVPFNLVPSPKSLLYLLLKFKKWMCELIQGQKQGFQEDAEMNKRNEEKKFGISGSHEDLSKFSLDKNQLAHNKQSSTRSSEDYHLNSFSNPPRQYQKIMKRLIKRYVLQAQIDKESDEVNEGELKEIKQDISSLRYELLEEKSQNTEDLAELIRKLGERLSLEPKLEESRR
TRPC6 act: mouse TRPC6 channel activators, primary screen, cell-based, HEK293, membrane potential dye; AID 2550, 2010; Short transient receptor potential channel 6 (Mus musculus), Q61143; 310,000 compounds, 0.13% hits; B-score at 10 µM; HEK293-TRPC6 membrane potential dye fluorescence; stronger effect = higher value;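 active = B-score of the integrated fluorescence ratio above library mean plus 3 SD, and starting fluorescence ratio within library mean plus 5 SD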;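 note: higher score means more depolarization so channel activation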
TRPC4 potent: positive allosteric modulators of TRPC4, primary screen, cell-based, mouse TRPC4beta, HEK293 mu-opioid, Fluo-4 calcium | B-score at 10 µM | 310,000 compounds, 0.42% hits | DAMGO EC20, Fluo-4 Ca2+ flux; stronger effect = higher value;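 active = B-score of calcium response area above 5 SD of library B-scores, with initial fluorescence ratio within 5 SD of library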;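 note: B-score of integrated fluorescence ratio over time as area under calcium response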
HEK293 TRPC6 ctr: parental HEK293 membrane potential modulation, confirmation, counter-screen for TRPC6 modulator project, cell-based | shares compounds with TRPC6 inh | 2,400 compounds, 51% hits | membrane potential signal change, % at 10 µM | membrane potential dye fluorescence;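 active = membrane potential signal moves up or down beyond 5 SD from buffer-only wells, on both duplicate plates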
HEK293 MPD ctr 2: second check of TRPC6 modulator effects in parental HEK293 cells | shares compounds with TRPC6 inh | membrane potential dye fluorescence; after compound, maximal acetylcholine stimulation | inhibition, % at 10 µM | 2,400 compounds, 14% hits;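 active = membrane potential signal drops by more than 5 SD from the mean control signal, in both duplicate plates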;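 note: plate controls were acetylcholine ECmax control wells for no effect and buffer only wells for full effect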
TRPC4 ctr mod: TRPC4 modulation by TRPC6 hit compounds, confirmation, selectivity assay for TRPC6 modulator project, cell-based, HEK293 TRPC4/mu-opioid, membrane potential dye, mouse | shares compounds with TRPC6 inh | membrane potential fluorescence | percent change from control (negative = decrease, positive = increase), % at 10 µM | 2,400 compounds, 69% hits | AID 488927, 2010;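 active = membrane potential signal moved up or down beyond 5 SD of buffer control wells, in both duplicate plates, actives on both sides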;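 note: plate controls were assay buffer wells for no effect and DAMGO maximal-effect wells for full effect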
TRPC4 ctr inh 2: second selectivity test of TRPC6 modulators against mouse TRPC4; HEK293 TRPC4/mu-opioid, membrane potential dye fluorescence; stimulated with maximal-effect DAMGO; shares compounds with TRPC6 inh; inhibition, % at 10 µM; 2,400 compounds, 55% hits; AID 488928;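 active = drop in membrane potential signal beyond 5 SD of the control wells in both duplicate plates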;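 note: TRPC4 counter screen for TRPC6 hits run under conditions tuned for TRPC6 not TRPC4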
TRPC6 block conf: mouse TRPC6 channel inhibitors, confirmation, HEK293 cells, membrane potential dye, duplicate. ACh-evoked depolarization. shares compounds with TRPC6 inh. 3,300 compounds, 43% hits. inhibition, % at 10 µM;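 active = fluorescence ratio falls more than 5 SD below the full-stimulation control mean, in both duplicate runs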;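 note: integrated fluorescence ratio of peak minus minimum over baseline after agonist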
TRPC6 act confirm: mouse TRPC6 channel activators, confirmation, HEK293 cells, membrane potential dye, duplicate. shares compounds with TRPC6 inh. HEK293-TRPC6 membrane potential dye fluorescence, FDSS. activation, % at 10 µM. 2,800 compounds, 11% hits;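 active = ratio signal rise beyond 5 SD above unstimulated control wells' mean, seen in both duplicate runs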;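 note: plate controls were buffer EC0 wells for no effect and acetylcholine ECmax response for full effect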
An asterisk follows results filed as active. Compounds with a hit are over-represented: about 2.3% of the library has one in this group of screens.

For Cn1cc(CN2CCN(c3ccccc3)CC2)c2ccccc21 the results were TRPC4 agonist inactive, TRPC4 block inactive, TRPC6 inh -5.5*, TRPC6 act inactive, TRPC4 potent inactive, HEK293 TRPC6 ctr inactive, HEK293 MPD ctr 2 inactive, TRPC4 ctr mod 12%*, TRPC4 ctr inh 2 43%*, TRPC6 block conf inactive and TRPC6 act confirm inactive.
Screening CCN(CC)CCSc1nnc2c3cc(F)ccc3n(Cc3ccccc3)c2n1 returned TRPC4 agonist inactive, TRPC4 block inactive, TRPC6 inh -5.9*, TRPC6 act inactive, TRPC4 potent inactive, HEK293 TRPC6 ctr -78%*, HEK293 MPD ctr 2 inactive, TRPC4 ctr mod inactive, TRPC4 ctr inh 2 78%*, TRPC6 block conf inactive and TRPC6 act confirm inactive.
COc1cccc(C2=Nc3cccc4cccc(c34)N2)c1 was read as TRPC4 agonist inactive, TRPC4 block inactive, TRPC6 inh -8.1*, TRPC6 act inactive, TRPC4 potent inactive, HEK293 TRPC6 ctr -94%*, HEK293 MPD ctr 2 inactive, TRPC4 ctr mod -26%*, TRPC4 ctr inh 2 74%*, TRPC6 block conf 52%* and TRPC6 act confirm inactive.
`CNC(=S)NNC(=O)CSCc1c(Cl)cccc1Cl` gave TRPC4 agonist inactive, TRPC4 block inactive, TRPC6 inh inactive, TRPC6 act inactive and TRPC4 potent inactive.
`CCc1ccc(C(C(=O)NC(C)(C)CC)N(Cc2ccco2)C(=O)Cn2nnc3ccccc32)cc1` (centres undefined) gave TRPC4 agonist inactive, TRPC4 block inactive, TRPC6 inh inactive, TRPC6 act inactive and TRPC4 potent inactive.
Cc1cc(C(=O)NC2CCCN(Cc3ccc(Cl)cc3)C2)c(C)o1 (centres undefined) was read as TRPC4 agonist inactive, TRPC4 block inactive, TRPC6 inh inactive, TRPC6 act inactive and TRPC4 potent inactive.
`CCOc1ccc(-n2nc3c(Cl)nnc(C)c3c2C)cc1` gave TRPC4 agonist inactive, TRPC4 block inactive, TRPC6 inh -6.7*, TRPC6 act inactive, TRPC4 potent inactive, HEK293 TRPC6 ctr inactive, HEK293 MPD ctr 2 inactive, TRPC4 ctr mod inactive, TRPC4 ctr inh 2 inactive, TRPC6 block conf inactive and TRPC6 act confirm inactive.
For O=C(Nc1ccc(C2=NCCN2)cc1)c1ccc(C(=O)Nc2ccc(C3=NCCN3)cc2)c([N+](=O)[O-])c1 the results were TRPC4 agonist inactive, TRPC4 block inactive, TRPC6 inh inactive, TRPC6 act 15*, TRPC4 potent inactive, HEK293 TRPC6 ctr 440%*, HEK293 MPD ctr 2 inactive, TRPC4 ctr mod 70%*, TRPC4 ctr inh 2 inactive, TRPC6 block conf inactive and TRPC6 act confirm 193%*.
`CC(C)CCN1C(=O)CCC1(C)C(=O)NC1CCCCCC1` (centres undefined) gave TRPC4 agonist inactive, TRPC4 block inactive, TRPC6 inh -5.8*, TRPC6 act inactive, TRPC4 potent inactive, HEK293 TRPC6 ctr 128%*, HEK293 MPD ctr 2 inactive, TRPC4 ctr mod 26%*, TRPC4 ctr inh 2 inactive and TRPC6 block conf inactive.
Screening Cc1[nH]n(-c2ccc(Br)cc2)c(=O)c1C=Nc1ccc(S(=O)(=O)Nc2nccs2)cc1 returned TRPC4 agonist inactive, TRPC4 block inactive, TRPC6 inh -5.8*, TRPC6 act inactive, TRPC4 potent inactive, HEK293 TRPC6 ctr inactive, HEK293 MPD ctr 2 inactive, TRPC4 ctr mod -39%*, TRPC4 ctr inh 2 40%*, TRPC6 block conf inactive and TRPC6 act confirm inactive.
For CCCCn1c(=NC(=O)c2ccco2)c(C(=O)OCC)cc2c(=O)n3ccccc3nc21 the results were TRPC4 agonist inactive, TRPC4 block inactive, TRPC6 inh -5.8*, TRPC6 act inactive, TRPC4 potent inactive, HEK293 TRPC6 ctr inactive, HEK293 MPD ctr 2 inactive, TRPC4 ctr mod inactive, TRPC4 ctr inh 2 inactive, TRPC6 block conf inactive and TRPC6 act confirm inactive.
